Test results as given in ChEMBL document CHEMBL5724801, “EUbOPEN Chemogenomics Library - Multiplex” (2024).
“And” between values parts separate entries of the source, which are not always exact repeats. Identical values can stand only once.

What was measured:
[1] = system: U2OS; assay: Multiplex assay against U2OS; assay type: toxicity, cell-based; conditions: human
Outline: (§1)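 Live cells carried four stains from seeding: Hoechst33342, BioTracker Green Microtubule Cytoskeleton Dye, MitoTracker Red and Annexin V Alexa Fluor 680. They were imaged on a CQ1 microscope at 37°C and 5% CO2 after compound addition. Using CellPathfinder machine-learning gating, cells were split into Hoechst high-intensity objects or normal cells, normal cells into healthy, pyknosed or fragmented nuclei, and pyknosed cells into mitotic or apoptotic; tubulin, mitochondrial-mass and membrane-permeability phenotypes are per cents of healthy-nucleus cells.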

[2] = system: HEK-293T; assay: Multiplex assay against HEK293T; assay type: toxicity, cell-based; conditions: human; outline: as §1
[3] = 12 h, 1 µM, compound concentration 1 uM
[4] = 12 h, 10 µM, compound concentration 10 uM
[5] = 24 h, 1 µM, compound concentration 1 uM
[6] = 24 h, 10 µM, compound concentration 10 uM
[7] = 48 h, 1 µM, compound concentration 1 uM
[8] = 48 h, 10 µM, compound concentration 10 uM

COc1cc(Nc2ncc3c(n2)-c2ccc(Cl)cc2C(c2c(F)cccc2OC)=NC3)ccc1C(=O)O [ALISERTIB]
Population Apoptotic (%) [1, 3]: 63% and 71% | Population Fragmented Nuclei (%) [1, 3]: 23% and 35% | Population Healthy Nuclei (%) [1, 3]: 65% and 55% | Population Hoechst High Intensity Objects (%) [1, 3]: 1% and 4% | Population Membrane Permeable-Phenotype (%) [1, 3]: 4% and 8% | Population Mitochondria Different-Phenotype (%) [1, 3]: 3% and 4% | Population Mitotic Cells (%) [1, 3]: 36% and 28% | Population Normal (%) [1, 3]: 98% and 95% | Population Pyknosed Nuclei (%) [1, 3]: 10% and 8% | Population Tubulin-Different-Phenotype (%) [1, 3]: 3% and 11% | Population Apoptotic (%) [1, 4]: 79% and 71% | Population Fragmented Nuclei (%) [1, 4]: 31% and 12% | Population Healthy Nuclei (%) [1, 4]: 57% and 82% | Population Hoechst High Intensity Objects (%) [1, 4]: 3% and 2% | Population Membrane Permeable-Phenotype (%) [1, 4]: 11% and 5% | Population Mitochondria Different-Phenotype (%) [1, 4]: 5% and 1% | Population Mitotic Cells (%) [1, 4]: 20% and 28% | Population Normal (%) [1, 4]: 96% and 97% | Population Pyknosed Nuclei (%) [1, 4]: 11% and 5% | Population Tubulin-Different-Phenotype (%) [1, 4]: 4% and 0% | Population Apoptotic (%) [1, 5]: 78% and 75% | Population Fragmented Nuclei (%) [1, 5]: 26% and 20% | Population Healthy Nuclei (%) [1, 5]: 64% and 63% | Population Hoechst High Intensity Objects (%) [1, 5]: 1% and 2% | Population Membrane Permeable-Phenotype (%) [1, 5]: 9% and 6% | Population Mitochondria Different-Phenotype (%) [1, 5]: 4% and 2% | Population Mitotic Cells (%) [1, 5]: 21% and 25% | Population Normal (%) [1, 5]: 98% and 97% | Population Pyknosed Nuclei (%) [1, 5]: 8% and 15% | Population Tubulin-Different-Phenotype (%) [1, 5]: 5% and 2% | Population Apoptotic (%) [1, 6]: 84% and 90% | Population Fragmented Nuclei (%) [1, 6]: 30% and 12% | Population Healthy Nuclei (%) [1, 6]: 55% and 77% | Population Hoechst High Intensity Objects (%) [1, 6]: 4% | Population Membrane Permeable-Phenotype (%) [1, 6]: 13% and 9% | Population Mitochondria Different-Phenotype (%) [1, 6]: 5% and 4% | Population Mitotic Cells (%) [1, 6]: 15% and 9% | Population Normal (%) [1, 6]: 95% | Population Pyknosed Nuclei (%) [1, 6]: 13% and 9% | Population Tubulin-Different-Phenotype (%) [1, 6]: 4% and 5% | Population Apoptotic (%) [1, 7]: 85% and 78% | Population Fragmented Nuclei (%) [1, 7]: 28% and 29% | Population Healthy Nuclei (%) [1, 7]: 59% and 53% | Population Hoechst High Intensity Objects (%) [1, 7]: 3% | Population Membrane Permeable-Phenotype (%) [1, 7]: 6% and 11% | Population Mitochondria Different-Phenotype (%) [1, 7]: 5% and 6% | Population Mitotic Cells (%) [1, 7]: 14% and 21% | Population Normal (%) [1, 7]: 96% | Population Pyknosed Nuclei (%) [1, 7]: 12% and 17% | Population Tubulin-Different-Phenotype (%) [1, 7]: 3% and 4% | Population Apoptotic (%) [1, 8]: 88% | Population Fragmented Nuclei (%) [1, 8]: 34% and 16% | Population Healthy Nuclei (%) [1, 8]: 44% and 70% | Population Hoechst High Intensity Objects (%) [1, 8]: 9% and 5% | Population Membrane Permeable-Phenotype (%) [1, 8]: 16% and 7% | Population Mitochondria Different-Phenotype (%) [1, 8]: 9% and 3% | Population Mitotic Cells (%) [1, 8]: 11% | Population Normal (%) [1, 8]: 90% and 94% | Population Pyknosed Nuclei (%) [1, 8]: 21% and 13% | Population Tubulin-Different-Phenotype (%) [1, 8]: 9% and 2% | Population Apoptotic (%) [2, 3]: 38% and 61% | Population Fragmented Nuclei (%) [2, 3]: 3% and 7% | Population Healthy Nuclei (%) [2, 3]: 88% and 85% | Population Hoechst High Intensity Objects (%) [2, 3]: 5% and 7% | Population Membrane Permeable-Phenotype (%) [2, 3]: 0% | Population Mitochondria Different-Phenotype (%) [2, 3]: 44% and 69% | Population Mitotic Cells (%) [2, 3]: 61% and 38% | Population Normal (%) [2, 3]: 94% and 93% | Population Pyknosed Nuclei (%) [2, 3]: 7% | Population Tubulin-Different-Phenotype (%) [2, 3]: 46% and 49% | Population Apoptotic (%) [2, 4]: 61% and 88% | Population Fragmented Nuclei (%) [2, 4]: 8% and 9% | Population Healthy Nuclei (%) [2, 4]: 74% and 72% | Population Hoechst High Intensity Objects (%) [2, 4]: 9% and 15% | Population Membrane Permeable-Phenotype (%) [2, 4]: 0% | Population Mitochondria Different-Phenotype (%) [2, 4]: 80% and 82% | Population Normal (%) [2, 4]: 90% and 84% | Population Pyknosed Nuclei (%) [2, 4]: 16% and 17% | Population Tubulin-Different-Phenotype (%) [2, 4]: 68% and 54% | Population Apoptotic (%) [2, 5]: 50% and 47% | Population Fragmented Nuclei (%) [2, 5]: 10% and 9% | Population Healthy Nuclei (%) [2, 5]: 82% and 81% | Population Hoechst High Intensity Objects (%) [2, 5]: 3% and 9% | Population Membrane Permeable-Phenotype (%) [2, 5]: 0% | Population Mitochondria Different-Phenotype (%) [2, 5]: 25% and 47% | Population Mitotic Cells (%) [2, 5]: 50% and 52% | Population Normal (%) [2, 5]: 96% and 90% | Population Pyknosed Nuclei (%) [2, 5]: 7% and 9% | Population Tubulin-Different-Phenotype (%) [2, 5]: 31% and 30% | Population Apoptotic (%) [2, 6]: 54% and 56%
